From ChEMBL document CHEMBL1955824, “Indeno[1,2-b]indole derivatives as a novel class of potent human protein kinase CK2 inhibitors” (Bioorg Med Chem, 2012)

Experiments:
[1] = target: Casein kinase II alpha/beta (Homo sapiens) (UniProt P67870+P68400); assay: Inhibition of human CSNK2A1/2B expressed in Escherichia coli BL21(DE3) using RRRDDDSDDD as substrate at 10 uM after 15 mins by scintillation counting
In short: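 Holoenzyme from CSNK2A1 and CSNK2B subunits expressed separately in E. coli, extracts combined, column-purified. Enzyme preincubated with inhibitor in DMSO in Tris pH 7.5 kinase buffer. Final ATP 60 µM, peptide 114 µM. Incubated 37 °C for 15 min, spotted on P81 paper, washed with phosphoric acid and ethanol, then counted. Controls: DMSO (0%), no CK2 (100%).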

[2] = target: Casein kinase II alpha/beta (Homo sapiens, UniProt P68400); assay: Inhibition of human CSNK2A1/2B expressed in Escherichia coli BL21(DE3) using RRRDDDSDDD as substrate after 15 mins by scintillation counting
[3] = target: Proto-oncogene tyrosine-protein kinase Src (Homo sapiens, UniProt P12931); assay: Inhibition of human recombinant SRC expressed in Sf9 cells using poly(E,Y)4:1 as substrate after 80 mins by scintillation counting
In short: (§1)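 Commercial radiometric panel of His-tagged or GST-fused human kinases expressed in Sf9 cells, affinity-purified. Inhibitor added in 10% DMSO. Ten concentrations tested in singlicate; IC50 taken from dose–response curves.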

[4] = target: Vascular endothelial growth factor receptor 2 (Homo sapiens, UniProt P35968); assay: Inhibition of human recombinant VEGF-R2 expressed in Sf9 cells using poly(E,Y)4:1 as substrate after 80 mins by scintillation counting; in short: as §1
[5] = target: Vascular endothelial growth factor receptor 3 (Homo sapiens, UniProt P35916); assay: Inhibition of human recombinant VEGF-R3 expressed in Sf9 cells using poly(E,Y)4:1 as substrate after 80 mins by scintillation counting; in short: as §1
Insulin receptor = Insulin receptor (Homo sapiens, UniProt P06213); assay: Inhibition of human recombinant INS-R expressed in Sf9 cells using poly(A,E,K,Y)6:2:5:1 as substrate after 80 mins by scintillation counting; in short: as §1
[6] = target: Hepatocyte growth factor receptor (Homo sapiens, UniProt P08581); assay: Inhibition of human recombinant MET expressed in Sf9 cells using poly(A,E,K,Y)6:2:5:1 as substrate after 80 mins by scintillation counting; in short: as §1
Hepatocyte growth factor receptor, sequence (P08581 whole entry): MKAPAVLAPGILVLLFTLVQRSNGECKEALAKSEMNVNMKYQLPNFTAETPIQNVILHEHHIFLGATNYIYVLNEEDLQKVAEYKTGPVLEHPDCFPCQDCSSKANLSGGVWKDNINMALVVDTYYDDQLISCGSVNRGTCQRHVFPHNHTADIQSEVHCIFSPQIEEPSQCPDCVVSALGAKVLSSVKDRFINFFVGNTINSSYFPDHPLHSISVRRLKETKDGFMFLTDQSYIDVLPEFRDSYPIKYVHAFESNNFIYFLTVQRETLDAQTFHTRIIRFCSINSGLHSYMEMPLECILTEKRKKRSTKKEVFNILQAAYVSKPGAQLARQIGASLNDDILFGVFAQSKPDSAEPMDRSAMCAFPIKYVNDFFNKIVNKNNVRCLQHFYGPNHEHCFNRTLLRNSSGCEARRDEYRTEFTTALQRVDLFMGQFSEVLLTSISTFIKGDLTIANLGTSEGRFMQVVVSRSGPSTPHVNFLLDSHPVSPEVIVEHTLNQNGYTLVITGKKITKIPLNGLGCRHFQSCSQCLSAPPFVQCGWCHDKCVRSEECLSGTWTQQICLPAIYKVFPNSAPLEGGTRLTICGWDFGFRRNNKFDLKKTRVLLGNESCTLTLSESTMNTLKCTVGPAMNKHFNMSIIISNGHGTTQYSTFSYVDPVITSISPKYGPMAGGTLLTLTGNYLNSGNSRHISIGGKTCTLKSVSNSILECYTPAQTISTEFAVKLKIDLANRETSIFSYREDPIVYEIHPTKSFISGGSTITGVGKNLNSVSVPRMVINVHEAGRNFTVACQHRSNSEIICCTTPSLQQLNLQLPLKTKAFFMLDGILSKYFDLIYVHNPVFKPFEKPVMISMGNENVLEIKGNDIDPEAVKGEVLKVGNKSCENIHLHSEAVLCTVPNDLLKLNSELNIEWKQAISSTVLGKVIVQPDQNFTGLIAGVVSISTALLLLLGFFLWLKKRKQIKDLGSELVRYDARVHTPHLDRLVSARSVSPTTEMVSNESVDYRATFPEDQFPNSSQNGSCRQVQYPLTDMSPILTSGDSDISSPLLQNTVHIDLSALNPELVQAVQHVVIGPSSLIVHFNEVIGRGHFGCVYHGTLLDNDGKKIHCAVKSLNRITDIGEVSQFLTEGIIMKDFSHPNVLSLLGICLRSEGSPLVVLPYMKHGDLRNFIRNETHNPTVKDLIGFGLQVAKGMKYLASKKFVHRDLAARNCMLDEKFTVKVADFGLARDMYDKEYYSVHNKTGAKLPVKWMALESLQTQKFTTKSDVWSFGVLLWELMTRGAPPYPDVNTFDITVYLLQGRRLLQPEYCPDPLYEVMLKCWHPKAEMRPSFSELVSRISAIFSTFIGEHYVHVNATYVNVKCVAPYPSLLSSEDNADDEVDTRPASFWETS

[7] = target: Serine/threonine-protein kinase PLK1 (Homo sapiens, UniProt P53350); assay: Inhibition of human recombinant PLK1 expressed in Sf9 cells using casein as substrate after 80 mins by scintillation counting; in short: as §1
[8] = target: Serine/threonine-protein kinase PLK4 (Homo sapiens, UniProt O00444); assay: Inhibition of human recombinant SAK expressed in Sf9 cells using p38alpha-KRKR as substrate after 80 mins by scintillation counting; in short: as §1
Angiopoietin-1 receptor = Angiopoietin-1 receptor (Homo sapiens, UniProt Q02763); assay: Inhibition of human recombinant TIE2 expressed in Sf9 cells using poly(E,Y)4:1 as substrate after 80 mins by scintillation counting; in short: as §1
[9] = target: Mitogen-activated protein kinase kinase kinase 8 (Homo sapiens, UniProt P41279); assay: Inhibition of human recombinant COT expressed in Sf9 cells assessed as autophosphorylation after 80 mins by scintillation counting; in short: as §1
[10] = Growth inhibition of human KYSE-70 cells at 20 uM after 96 hrs by crystal violet staining; format: functional; conditions: KYSE-70, 96 h, read-out: GI
In short: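 KYSE-70 esophageal cancer cells grown in RPMI 1640 with 10% FCS, penicillin G and streptomycin. Cells exposed 96 h to compounds dissolved in DMF (final solvent 0.1%). Fixed 20 min in 1% glutaraldehyde, stained 30 min with 0.02% crystal violet, washed 30 min in water. Bound dye dissolved in ethanol/water 7:3, absorbance read at 570 nm.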

[11] = target: RAC-alpha serine/threonine-protein kinase (Homo sapiens, UniProt P31749); assay: Inhibition of human recombinant AKT1 expressed in Sf9 cells using GSK3(14-27) as substrate after 80 mins by scintillation counting; in short: as §1
RAC-alpha serine/threonine-protein kinase, sequence (P31749 whole entry): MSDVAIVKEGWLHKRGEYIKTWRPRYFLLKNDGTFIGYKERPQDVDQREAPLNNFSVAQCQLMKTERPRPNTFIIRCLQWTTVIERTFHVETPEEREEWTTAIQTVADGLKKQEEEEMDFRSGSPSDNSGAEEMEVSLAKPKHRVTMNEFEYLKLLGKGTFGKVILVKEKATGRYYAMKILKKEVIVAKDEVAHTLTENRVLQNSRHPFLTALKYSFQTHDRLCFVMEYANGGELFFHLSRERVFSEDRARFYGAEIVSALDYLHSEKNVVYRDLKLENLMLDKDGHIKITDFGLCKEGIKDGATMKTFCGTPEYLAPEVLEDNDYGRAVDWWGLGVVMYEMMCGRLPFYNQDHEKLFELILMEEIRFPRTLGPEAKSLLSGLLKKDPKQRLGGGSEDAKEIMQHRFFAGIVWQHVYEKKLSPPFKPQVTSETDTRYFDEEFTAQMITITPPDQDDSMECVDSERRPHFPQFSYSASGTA

[12] = target: NUAK family SNF1-like kinase 1 (Homo sapiens, UniProt O60285); assay: Inhibition of human recombinant ARK5 expressed in Sf9 cells assessed as autophosphorylation after 80 mins by scintillation counting; in short: as §1
NUAK family SNF1-like kinase 1, sequence (O60285 whole entry): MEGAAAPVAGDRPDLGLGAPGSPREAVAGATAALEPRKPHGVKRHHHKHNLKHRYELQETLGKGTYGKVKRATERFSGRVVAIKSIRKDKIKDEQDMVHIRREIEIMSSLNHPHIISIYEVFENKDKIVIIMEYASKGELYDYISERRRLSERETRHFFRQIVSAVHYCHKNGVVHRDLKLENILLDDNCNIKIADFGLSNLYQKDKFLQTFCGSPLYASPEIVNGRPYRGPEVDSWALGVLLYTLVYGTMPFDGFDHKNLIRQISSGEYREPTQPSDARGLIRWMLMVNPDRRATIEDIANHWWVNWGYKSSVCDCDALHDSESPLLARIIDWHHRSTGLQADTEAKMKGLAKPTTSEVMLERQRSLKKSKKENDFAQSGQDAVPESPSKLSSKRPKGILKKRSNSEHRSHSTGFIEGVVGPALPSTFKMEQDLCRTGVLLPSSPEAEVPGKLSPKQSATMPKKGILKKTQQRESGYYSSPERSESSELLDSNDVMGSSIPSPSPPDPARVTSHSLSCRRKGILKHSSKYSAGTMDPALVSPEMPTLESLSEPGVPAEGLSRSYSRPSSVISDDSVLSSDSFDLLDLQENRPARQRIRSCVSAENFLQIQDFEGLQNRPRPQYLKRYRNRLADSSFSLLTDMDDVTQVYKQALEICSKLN

Aurora kinase A = Aurora kinase A (Homo sapiens, UniProt O14965); assay: Inhibition of human recombinant aurora-A expressed in Sf9 cells using tetra(LRRWSLG) as substrate after 80 mins by scintillation counting; in short: as §1
Aurora kinase A, sequence (O14965 whole entry): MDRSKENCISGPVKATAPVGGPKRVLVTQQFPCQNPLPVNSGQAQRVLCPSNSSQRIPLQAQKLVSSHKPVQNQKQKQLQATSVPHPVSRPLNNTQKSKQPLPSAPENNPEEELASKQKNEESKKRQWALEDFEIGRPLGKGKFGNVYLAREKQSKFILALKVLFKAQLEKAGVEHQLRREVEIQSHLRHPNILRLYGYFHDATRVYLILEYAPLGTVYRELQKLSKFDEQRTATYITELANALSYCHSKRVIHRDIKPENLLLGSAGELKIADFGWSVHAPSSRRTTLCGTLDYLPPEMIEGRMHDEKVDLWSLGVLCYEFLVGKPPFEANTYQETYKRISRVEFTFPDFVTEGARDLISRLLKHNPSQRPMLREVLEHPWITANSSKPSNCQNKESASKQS

Aurora kinase B = Aurora kinase B (Homo sapiens, UniProt Q96GD4); assay: Inhibition of human recombinant aurora-B expressed in Sf9 cells using tetra(LRRWSLG) as substrate after 80 mins by scintillation counting; in short: as §1
[13] = target: Serine/threonine-protein kinase B-raf (Homo sapiens, UniProt P15056); assay: Inhibition of human recombinant B-RAF expressed in Sf9 cells using MEK1 KM as substrate after 80 mins by scintillation counting; in short: as §1
[14] = target: Cyclin-dependent kinase 2/cyclin A (Homo sapiens, UniProt P24941); assay: Inhibition of human recombinant CDK2/CyclinA expressed in Sf9 cells using histone H1 as substrate after 80 mins by scintillation counting; in short: as §1
[15] = target: Cyclin-dependent kinase 4/cyclin D1 (Homo sapiens, UniProt P11802); assay: Inhibition of human recombinant CDK4/CyclinD1 expressed in Sf9 cells using RB-CTF as substrate after 80 mins by scintillation counting; in short: as §1
Ephrin type-B receptor 4 = Ephrin type-B receptor 4 (Homo sapiens, UniProt P54760); assay: Inhibition of human recombinant EPHB4 expressed in Sf9 cells using poly(E,Y)4:1 as substrate after 80 mins by scintillation counting; in short: as §1
[16] = target: Receptor tyrosine-protein kinase erbB-2 (Homo sapiens, UniProt P04626); assay: Inhibition of human recombinant ERBB2 expressed in Sf9 cells using poly(E,Y)4:1 as substrate after 80 mins by scintillation counting; in short: as §1
Receptor tyrosine-protein kinase erbB-2, sequence (P04626 whole entry): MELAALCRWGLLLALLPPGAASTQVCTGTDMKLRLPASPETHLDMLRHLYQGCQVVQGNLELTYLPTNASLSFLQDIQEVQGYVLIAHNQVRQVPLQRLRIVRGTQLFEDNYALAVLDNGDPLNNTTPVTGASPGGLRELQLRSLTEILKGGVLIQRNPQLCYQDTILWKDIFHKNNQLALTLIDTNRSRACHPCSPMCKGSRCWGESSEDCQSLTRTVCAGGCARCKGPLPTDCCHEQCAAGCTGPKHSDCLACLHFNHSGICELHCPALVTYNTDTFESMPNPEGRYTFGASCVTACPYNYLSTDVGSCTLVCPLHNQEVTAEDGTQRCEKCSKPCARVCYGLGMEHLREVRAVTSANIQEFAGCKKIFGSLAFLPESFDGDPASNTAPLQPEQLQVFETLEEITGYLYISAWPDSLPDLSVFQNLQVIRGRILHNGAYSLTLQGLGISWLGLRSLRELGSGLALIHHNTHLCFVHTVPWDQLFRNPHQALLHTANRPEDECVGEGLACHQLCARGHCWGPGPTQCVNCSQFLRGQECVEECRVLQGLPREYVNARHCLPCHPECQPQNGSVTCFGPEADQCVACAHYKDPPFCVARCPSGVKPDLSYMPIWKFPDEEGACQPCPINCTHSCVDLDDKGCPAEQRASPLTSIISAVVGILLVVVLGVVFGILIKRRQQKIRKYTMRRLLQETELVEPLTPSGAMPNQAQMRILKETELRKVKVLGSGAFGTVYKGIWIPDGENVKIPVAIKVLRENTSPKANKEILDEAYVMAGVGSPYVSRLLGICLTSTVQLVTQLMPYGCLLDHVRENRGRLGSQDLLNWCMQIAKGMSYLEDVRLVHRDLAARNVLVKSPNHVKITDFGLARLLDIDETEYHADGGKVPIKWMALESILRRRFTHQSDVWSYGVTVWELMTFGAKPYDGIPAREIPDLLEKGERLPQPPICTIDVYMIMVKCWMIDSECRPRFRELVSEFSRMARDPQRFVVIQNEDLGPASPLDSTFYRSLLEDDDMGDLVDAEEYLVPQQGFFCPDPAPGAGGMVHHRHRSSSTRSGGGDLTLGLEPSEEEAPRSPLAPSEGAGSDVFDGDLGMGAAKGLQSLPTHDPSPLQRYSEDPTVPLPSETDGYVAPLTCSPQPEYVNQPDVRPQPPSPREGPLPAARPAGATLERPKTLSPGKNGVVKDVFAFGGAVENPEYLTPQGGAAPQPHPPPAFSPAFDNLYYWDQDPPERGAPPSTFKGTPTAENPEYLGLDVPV

Focal adhesion kinase 1 = Focal adhesion kinase 1 (Homo sapiens, UniProt Q05397); assay: Inhibition of human recombinant FAK expressed in Sf9 cells using poly(E,Y)4:1 as substrate after 80 mins by scintillation counting; in short: as §1
[17] = target: Insulin-like growth factor 1 receptor (Homo sapiens, UniProt P08069); assay: Inhibition of human recombinant IGF1R expressed in Sf9 cells using poly(E,Y)4:1 as substrate after 80 mins by scintillation counting; in short: as §1
[18] = Inhibition of rat liver casein kinase-2 preincubated for 5 mins prior ATP addition measured after 40 mins
[19] = Inhibition of casein kinase-2
In short: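 Recombinant human CK2 holoenzyme (CSNK2A1 and CSNK2B expressed separately in E. coli, extracts combined and purified), preincubated with compound in DMSO in kinase buffer pH 7.5. 37 °C, 15 min, P81 paper, scintillation counting. IC50 from dose–response over 0.01–30 µM, at least triplicate independent experiments.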

[20] = Inhibition of calf thymus casein kinase-2 using casein as substrate after 15 mins by liquid scintillation counting; set-up: species or system Bos taurus

Casein kinase II alpha/beta (Homo sapiens), sequence (P67870 2-215 limits assumed): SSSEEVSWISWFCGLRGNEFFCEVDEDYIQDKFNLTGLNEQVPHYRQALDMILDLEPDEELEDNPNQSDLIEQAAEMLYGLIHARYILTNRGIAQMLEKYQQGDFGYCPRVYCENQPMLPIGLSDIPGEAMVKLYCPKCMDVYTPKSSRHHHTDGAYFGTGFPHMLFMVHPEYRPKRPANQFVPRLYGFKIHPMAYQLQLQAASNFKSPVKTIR
Casein kinase II alpha/beta (Homo sapiens), sequence (P68400 whole entry partner): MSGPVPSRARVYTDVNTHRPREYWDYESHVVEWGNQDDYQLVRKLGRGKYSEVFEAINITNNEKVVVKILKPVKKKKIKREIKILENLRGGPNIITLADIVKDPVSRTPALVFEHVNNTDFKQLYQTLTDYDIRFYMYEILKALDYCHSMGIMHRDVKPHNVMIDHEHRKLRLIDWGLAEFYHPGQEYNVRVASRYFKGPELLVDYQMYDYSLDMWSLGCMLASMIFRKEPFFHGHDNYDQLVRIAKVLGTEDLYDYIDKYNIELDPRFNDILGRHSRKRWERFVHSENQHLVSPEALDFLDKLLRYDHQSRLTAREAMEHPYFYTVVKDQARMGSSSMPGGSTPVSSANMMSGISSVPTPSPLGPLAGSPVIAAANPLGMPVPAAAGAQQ

## CC(c1ccccc1)n1c2c(c3c1-c1ccccc1C3=O)C(=O)CCC2 (configuration not stated)
[1]
  inhibition: 66%
[2]
  IC50: 4.66 µM

## O=C1CC(c2ccccc2)Cc2c1c1c(n2Cc2ccccc2)-c2ccccc2C1=O (racemic)
[1]
  inhibition: 3%

## CC1CC(=O)c2c3c(n(Cc4ccccc4)c2C1)-c1ccccc1C3=O (racemic)
[1]
  inhibition: 11%

## CC(C)n1c2c(c3c1-c1ccccc1C3=O)C(=O)CCC2
[3]
  IC50: > 35000 nM
[4]
  IC50: > 35000 nM
[5]
  IC50: > 35000 nM
Insulin receptor
  IC50: > 35000 nM
[6]
  IC50: > 35000 nM
[7]
  IC50: > 35 µM
[8]
  IC50: > 35000 nM
Angiopoietin-1 receptor
  IC50: > 35000 nM
[9]
  IC50: > 35000 nM
[10]
  inhibition of growth at 20 µM: 25%
[11]
  IC50: > 35 µM
[12]
  IC50: > 35000 nM
Aurora kinase A
  IC50: > 35000 nM
Aurora kinase B
  IC50: > 35000 nM
[13]
  IC50: > 35000 nM
[14]
  IC50: > 35 µM
[15]
  IC50: > 35000 nM
Ephrin type-B receptor 4
  IC50: > 35000 nM
[16]
  IC50: > 35 µM
Focal adhesion kinase 1
  IC50: > 35 µM
[17]
  IC50: > 35000 nM

## O=C1CCCc2c1c1c(n2CCCc2ccccc2)-c2ccccc2C1=O
[1]
  inhibition: 27%

## O=C1CCCc2c1c1c(n2-c2ccccc2)-c2ccccc2C1=O
[1]
  inhibition: 60%

## COC(=O)C1C(=O)c2c([nH]c3c2C(=O)c2ccccc2-3)CC1C (configuration not stated)
[1]
  inhibition: 28%

## O=C1CCCc2c1c1c(n2CCc2ccccc2)-c2ccccc2C1=O
[1]
  inhibition: 67%

## O=C1CCCc2c1c1c(n2Cc2ccccn2)-c2ccccc2C1=O
[1]
  inhibition: 30%

## Cc1cc(O)c2c(c1)C(=O)c1cc(O)cc(O)c1C2=O [EMODIN]
[18]
  IC50: 890 nM

## OC[C@H]1O[C@@H](n2cnc3cc(Cl)c(Cl)cc32)[C@H](O)[C@@H]1O [DICHLORORIBOBENZIMIDAZOLE]
[19]
  IC50: 15 µM

## COc1ccc(CCn2c3c(c4c(O)cccc42)C(=O)c2ccccc2-3)cc1OC
[1]
  inhibition: 34%

## COc1ccc(CCn2c3c(c4c2-c2ccccc2C4=O)C(=O)CCC3)cc1OC
[1]
  inhibition: 50%

## COC(=O)C1C(=O)c2c3c(n(Cc4ccccc4)c2CC1C)-c1ccccc1C3=O (configuration not stated)
[1]
  inhibition: 15%

## CC1(C)CC(=O)c2c3c(n(Cc4ccccc4)c2C1)-c1ccccc1C3=O
[1]
  inhibition: 10%

## O=C1c2ccccc2-c2c1c1c(O)cccc1n2Cc1ccccc1
[1]
  inhibition: 25%

## O=C1CCCc2c1c1c(n2Cc2ccccc2)-c2ccccc2C1=O
[1]
  inhibition: 48%

## O=C1CCCc2[nH]c3c(c21)C(=O)c1ccccc1-3
[1]
  inhibition: 19%

## O=C1c2ccccc2-c2c1c1c(O)cc(-c3ccccc3)cc1n2Cc1ccccc1
[1]
  inhibition: 31%

## O=c1oc2c(O)c(O)cc3c(=O)oc4c(O)c(O)cc1c4c23 [ELLAGIC ACID]
[3]
  IC50: 800 nM
[4]
  IC50: 790 nM
[5]
  IC50: 1540 nM
Insulin receptor
  IC50: 340 nM
[6]
  IC50: 580 nM
[7]
  IC50: 3.34 µM
[8]
  IC50: 2970 nM
Angiopoietin-1 receptor
  IC50: 260 nM
[9]
  IC50: 2370 nM
[11]
  IC50: 3.34 µM
[12]
  IC50: 510 nM
Aurora kinase A
  IC50: 2480 nM
Aurora kinase B
  IC50: 2500 nM
[13]
  IC50: 1760 nM
[14]
  IC50: 3.39 µM
[15]
  IC50: 1090 nM
Ephrin type-B receptor 4
  IC50: 1830 nM
[16]
  IC50: 3.54 µM
Focal adhesion kinase 1
  IC50: 3.11 µM
[17]
  IC50: 250 nM

## Brc1c(Br)c(Br)c2[nH]nnc2c1Br [TETRABROMOBENZOTRIAZOLE]
[20]
  IC50: 1600 nM

## COc1ccc(Cn2c3c(c4c2-c2ccccc2C4=O)C(=O)CCC3)cc1
[1]
  inhibition: 41%
